Results: ChEMBL document CHEMBL3132834, “Synthesis and biological activity of NOSH-naproxen (AVT-219) and NOSH-sulindac (AVT-18A) as potent anti-inflammatory agents with chemotherapeutic potential” (Medchemcomm, 2013)
One block for each molecule: values may come before it.

Tests used:
HT-29 [1] = assay: Antiproliferative activity against human HT-29 cells assessed as reduction in PCNA expression at IC50 concentration after 24 hrs; assay type: functional
[2] = Selectivity ratio of IC50 for human MCF7 cells to IC50 for human HMEpC cells; assay type: ADME, cell-based; conditions: MCF7 cells versus HMEpC cells, read-out: Ratio IC50
BXPC-3 [3] = assay: Ratio of naproxen IC50 to compound IC50 for human BxPC3 cells after 24 hrs by MTT assay; assay type: functional
HT-29 [4] = assay: Induction of human HT-29 cells assessed as assessed as early apoptotic cells at IC50 concentration after 12 hrs by propidium iodide staining-based flow cytometric analysis; assay type: functional
[5] = Selectivity ratio of IC50 for human BxPC3 cells to IC50 for human IMR90 cells; assay type: ADME, cell-based, IMR-90; conditions: BxPC3 cells versus IMR90 cells, read-out: Ratio IC50
Jurkat [6] = assay: Cytotoxicity against human Jurkat cells assessed as growth inhibition after 24 hrs by MTT assay; assay type: functional, cell-based
Summary of the method: (§1)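 30,000 cells/well added to serially diluted compounds in V-bottom plates, 24 h at 37°C in 5% CO₂. MTT (1.1 mg/mL) added for 4 h more, formazan dissolved in DMSO, A570 read. IC₅₀ from 5–7 experiments in triplicate; ratio is parent IC₅₀ over hybrid IC₅₀.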

[7] = Selectivity ratio of IC50 for human Jurkat cells to IC50 for human IMR90 cells; assay type: ADME, cell-based; conditions: Jurkat cells versus IMR90 cells, read-out: Ratio IC50
HT-29 [8] = assay: Cytotoxicity against human HT-29 cells assessed as growth inhibition after 24 hrs by MTT assay; assay type: functional, cell-based; conditions: for IC50: HT-29, 24 h
Summary of the method: (§2)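 Cells grown in 10% FCS medium: HT-29 in McCoy 5A; MCF-7 and BxPC-3 in DMEM. 50,000 cells/well exposed to a range of concentrations for 24 h. MTT added for 2 h at 37°C, formazan dissolved in 10% SDS/0.01 M HCl, A570 read. IC₅₀ from cell numbers; mean ± S.E.M. of 5–7 experiments in triplicate. Ratios are parent IC₅₀ over hybrid IC₅₀.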

[9] = Cytotoxicity against human HMEpC cells assessed as growth inhibition after 24 hrs by MTT assay; assay type: cell-based
Summary of the method: (§3)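 Normal human cells: IMR-90 lung fibroblasts in EMEM with 10% heat-inactivated FCS and 2 mmol/L L-glutamine; primary pancreatic epithelial ACBRI 515 in serum-free medium with attachment factor; HMEpC in mammary epithelial growth medium. Exposed to a range of concentrations for 24 h; IC₅₀ from cell numbers. Mean ± SEM of 3 experiments in duplicate.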

[10] = Selectivity ratio of IC50 for human MCF7 cells to IC50 for human IMR90 cells; assay type: ADME, cell-based, IMR-90; conditions: MCF7 cells versus IMR90 cells, read-out: Ratio IC50
[11] = (§4) Cytotoxicity against human BxPC3 cells assessed as growth inhibition after 24 hrs by MTT assay; assay type: functional, cell-based; conditions: BXPC-3, 24 h; summary of the method: as §2
BXPC-3 [12] = assay: as §4; assay type: functional, cell-based; summary of the method: as §2
Rattus norvegicus [13] = assay: Antiinflammatory activity in Wistar rat assessed as inhibition of carrageenan-induced paw volume at 188 mg/kg through gavage administered 1 hr prior to carrageenan-challenge measured after 4 hrs (reference value: 1.1 +/- 0.1 mL); assay type: functional
HT-29 [14] = assay: Cell cycle arrest in human HT-29 cells assessed as accumulation at sub G2/M phase at IC50 concentration after 24 hrs by propidium iodide staining-based flow cytometric analysis (reference value: 28.7 +/- 2.1%); assay type: functional
Rattus norvegicus [15] = assay: Antiinflammatory activity in carrageenan-induced Wistar rat model assessed as inhibition of PGE2 level at 188 mg/kg through gavage administered 1 hr prior to carrageenan-challenge measured after 4 hrs (reference value: 95 +/- 7 pg/mL); assay type: functional
HT-29 [16] = assay: Induction of human HT-29 cells assessed as assessed as early apoptotic cells at IC50 concentration after 6 hrs by propidium iodide staining-based flow cytometric analysis; assay type: functional
[17] = Selectivity ratio of IC50 for human HT-29 cells to IC50 for human IMR90 cells; assay type: ADME, cell-based; conditions: HT-29 cells versus IMR90 cells, read-out: Ratio IC50
HT-29 [18] = assay: Cell cycle arrest in human HT-29 cells assessed as accumulation at G0/G1 phase at IC50 concentration after 24 hrs by propidium iodide staining-based flow cytometric analysis (reference value: 42.2 +/- 4%); assay type: functional
[19] = Selectivity ratio of IC50 for human BxPC3 cells to IC50 for human ACBRI 515 cells; assay type: ADME, cell-based, BXPC-3; conditions: BxPC3 cells versus ACBRI 515 cells, read-out: Ratio IC50
HT-29 [20] = assay: Cell cycle arrest in human HT-29 cells assessed as accumulation at S phase at IC50 concentration after 24 hrs by propidium iodide staining-based flow cytometric analysis (reference value: 29.2 +/- 3.3%); assay type: functional
[21] = Cytotoxicity against human ACBRI 515 cells assessed as growth inhibition after 24 hrs by MTT assay; assay type: cell-based; conditions: ACBRI-515, 24 h; summary of the method: as §3
MCF7 = assay: Cytotoxicity against human MCF7 cells assessed as growth inhibition after 24 hrs by MTT assay; assay type: functional, cell-based; conditions: for IC50: MCF7, 24 h; summary of the method: as §2
Serum [22] = assay: Prodrug conversion in carrageenan-induced Wistar rat model assessed as sulfide species in serum at 188 mg/kg through gavage administered 1 hr prior to carrageenan-challenge; assay type: ADME, organism-based; parameters: dose 188 mg/kg; conditions: in vivo, po
Summary of the method: (§5)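 Blood taken at the end of the carrageenan edema study from gavage-dosed rats (3 per group). Sulfide measured by the methylene blue method: plasma mixed with zinc acetate, trichloroacetic acid, N,N-dimethyl-p-phenylenediamine and FeCl₃ in 7.2M HCl, A670 read after 15 min. Run in duplicate against a NaHS calibration curve (1-250 μM). The read-out is total H₂S + HS⁻ + S²⁻.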

HT-29 [23] = assay: Induction of human HT-29 cells assessed as assessed as early apoptotic cells at IC50 concentration after 3 hrs by propidium iodide staining-based flow cytometric analysis; assay type: functional
[24] = Cytotoxicity against human IMR90 cells assessed as growth inhibition after 24 hrs by MTT assay; assay type: cell-based; conditions: IMR-90, 24 h; summary of the method: as §3
HT-29 [25] = assay: Induction of human HT-29 cells assessed as assessed as early apoptotic cells at IC50 concentration after 24 hrs by propidium iodide staining-based flow cytometric analysis; assay type: functional
HT-29 [26] = assay: Antiproliferative activity against human HT-29 cells assessed as reduction in PCNA expression at IC50 concentration; assay type: functional, cell-based; conditions: TDE = time-dependent effect
Rattus norvegicus [27] = assay: Antiinflammatory activity in carrageenan-induced Wistar rat model assessed as inhibition of PGE2 level at 200 mg/kg through gavage administered 1 hr prior to carrageenan-challenge measured after 4 hrs (reference value: 95 +/- 7 pg/mL); assay type: functional
Rattus norvegicus [28] = assay: Antiinflammatory activity in Wistar rat assessed as inhibition of carrageenan-induced paw volume at 200 mg/kg through gavage administered 1 hr prior to carrageenan-challenge measured after 4 hrs (reference value: 1.1 +/- 0.1 mL); assay type: functional
Serum [29] = assay: Prodrug conversion in carrageenan-induced Wistar rat model assessed as sulfide species in serum at 200 mg/kg through gavage administered 1 hr prior to carrageenan-challenge; assay type: ADME, organism-based; parameters: dose 200 mg/kg; conditions: in vivo, po; summary of the method: as §5
Rattus norvegicus [30] = assay: Antiinflammatory activity in Wistar rat assessed as inhibition of carrageenan-induced paw volume at 467 mg/kg through gavage administered 1 hr prior to carrageenan-challenge measured after 4 hrs (reference value: 1.1 +/- 0.1 mL; assay type: functional
Jurkat [31] = assay: Ratio of sulindac IC50 to compound IC50 for human Jurkat cells after 24 hrs by MTT assay; assay type: functional
Summary of the method: as §1, with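 “Jurkat T cells grown in suspension in RPMI 1640 with 10% FCS. 30,000” for “30,000”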

Rattus norvegicus [32] = assay: Antiinflammatory activity in carrageenan-induced Wistar rat model assessed as inhibition of PGE2 level at 467 mg/kg through gavage administered 1 hr prior to carrageenan-challenge measured after 4 hrs (reference value: 95 +/- 7 pg/mL); assay type: functional
HT-29 [33] = assay: Cell cycle arrest in human HT-29 cells assessed as accumulation at S phase at IC50 concentration after 24 hrs by propidium iodide staining-based flow cytometric analysis (reference value: 31.7 +/- 3.7%); assay type: functional
Serum [34] = assay: Prodrug conversion in carrageenan-induced Wistar rat model assessed as sulfide species in serum at 467 mg/kg through gavage administered 1 hr prior to carrageenan-challenge; assay type: ADME, organism-based; parameters: dose 467 mg/kg; conditions: in vivo, po; summary of the method: as §5
HT-29 [35] = assay: Cell cycle arrest in human HT-29 cells assessed as accumulation at sub G2/M phase at IC50 concentration after 24 hrs by propidium iodide staining-based flow cytometric analysis (reference value: 27.7 +/- 42%); assay type: functional
HT-29 [36] = assay: Cell cycle arrest in human HT-29 cells assessed as accumulation at G0/G1 phase at IC50 concentration after 24 hrs by propidium iodide staining-based flow cytometric analysis (reference value: 40.9 +/- 3.1%); assay type: functional

Compound: COc1ccc2cc([C@H](C)C(=O)O)ccc2c1 [NAPROXEN]
IC50 (HT-29 [8]): 2600 µM
IC50 [11]: 2450 µM
IC50 (MCF7): 2380 µM

Compound: CC(=O)N[C@H](C(=O)O)C(C)(C)SN=O
IC50 (HT-29 [8]): 508 µM

Compound: Oc1ccc(-c2cc(=S)ss2)cc1
IC50 (HT-29 [8]): 35 µM

Second part, led by results:

Stability (Serum [22]): Stable
Compound: C[C@H](C(=O)Oc1ccc(-c2cc(=S)ss2)cc1)c1ccc2cc(OC(=O)CCCO[N+](=O)[O-])ccc2c1
inhibition (INH) (HT-29 [1]): 50%
selectivity ratio [2]: 115
Ratio IC50 (BXPC-3 [3]): 16000
Activity (HT-29 [4]): 31.9%
selectivity ratio [5]: 70
IC50 (Jurkat [6]): 0.1 µM
growth inhibition (GI) (Jurkat [6]): Dose-dependent effect
selectivity ratio [7]: 70
growth inhibition (GI) (HT-29 [8]): Dose-dependent effect
IC50 (HT-29 [8]): 0.08 µM
IC50 [9]: 13.8 µM
selectivity ratio [10]: 70
IC50 [11]: 0.15 µM
growth inhibition (GI) (BXPC-3 [12]): Dose-dependent effect
Activity (Rattus norvegicus [13]): 0.15 mL
Activity (HT-29 [14]): 19.5%
Activity (Rattus norvegicus [15]): 35 pg/mg
Activity (HT-29 [16]): 25.3%
selectivity ratio [17]: 70
Activity (HT-29 [18]): 58.2%
selectivity ratio [19]: 147
Activity (HT-29 [20]): 22.3%
IC50 [21]: 22 µM
growth inhibition (GI) (MCF7): Dose-dependent effect
IC50 (MCF7): 0.12 µM
Activity (HT-29 [23]): 9.2%
IC50 [24]: 20 µM
Activity (HT-29 [25]): 59.2%
inhibition (HT-29 [26]): tde

Stability (Serum [29]): Stable
Compound: CC1=C(CC(=O)O)c2cc(F)ccc2/C1=C\c1ccc([S+](C)[O-])cc1 (configuration not stated)
Activity (Rattus norvegicus [27]): 12 pg/mg
IC50 (Jurkat [6]): 699 µM
IC50 (HT-29 [8]): 800 µM
IC50 [11]: 980 µM
IC50 (MCF7): 965 µM
Activity (Rattus norvegicus [28]): 0.22 mL

Stability (Serum [34]): Stable
Compound: CC1=C(CC(=O)Oc2ccc(OC(=O)CCCO[N+](=O)[O-])c(C(=O)Oc3ccc(-c4cc(=S)ss4)cc3)c2)c2cc(F)ccc2/C1=C\c1ccc([S+](C)[O-])cc1 (configuration not stated)
inhibition (INH) (HT-29 [1]): 50%
selectivity ratio [2]: 150
Activity (HT-29 [4]): 23.2%
selectivity ratio [5]: 70
Activity (Rattus norvegicus [30]): 0.21 mL
IC50 (Jurkat [6]): 0.27 µM
growth inhibition (GI) (Jurkat [6]): Dose-dependent effect
selectivity ratio [7]: 70
growth inhibition (GI) (HT-29 [8]): Dose-dependent effect
IC50 (HT-29 [8]): 0.089 µM
IC50 [9]: 15.2 µM
selectivity ratio [10]: 70
Ratio IC50 (Jurkat [31]): 2500
IC50 [11]: 0.12 µM
growth inhibition (GI) (BXPC-3 [12]): Dose-dependent effect
Activity (HT-29 [16]): 10.1%
Activity (Rattus norvegicus [32]): 29 pg/mg
Activity (HT-29 [33]): 10.6%
selectivity ratio [17]: 70
selectivity ratio [19]: > 200
IC50 [21]: > 25 µM
growth inhibition (GI) (MCF7): Dose-dependent effect
IC50 (MCF7): 0.1 µM
Activity (HT-29 [23]): 2.8%
IC50 [24]: 21.7 µM
Activity (HT-29 [35]): 59.8%
Activity (HT-29 [25]): 39.4%
inhibition (HT-29 [26]): tde
Activity (HT-29 [36]): 29.6%
